Laboratory results from ChEMBL document CHEMBL5108018, “Discovery of MDM2-p53 and MDM4-p53 protein-protein interactions small molecule dual inhibitors” (Eur J Med Chem, 2022).
pIC50: −log10 of the molar value. One block for each compound: values may come before it. Active and inactive are the calls of the source. The rule behind the calls is not given here.

Experiments:
HCT-116 = experiment: Antiproliferative activity against human HCT-116 cells harboring wild type p53 overexpressing MDM2 assessed as inhibition of cell growth incubated for 48 hrs by MTS assay; format: functional, cell-based; conditions: HCT-116, 48 h
Summary of the method: (§1)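 MTS viability: cells seeded 1×10^4/well (HCT116), 3×10^3/well (SJSA-1, LNCaP), 5×10^3/well (MCF-7), treated ~24 h after plating with DMSO-stock compounds serially diluted in medium (final DMSO ≤0.1%). Ten or more concentrations over 1–100 µM, duplicates, ≥3 independent runs. Exposure 48 h (HCT116), 72 h (MCF-7), 96 h (SJSA-1, LNCaP). MTS 0.5 mg/mL added for 15–30 min, A490. IC50 from four-parameter variable-slope fit.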

[1] = molecular target: Tumour suppressor p53/oncoprotein Mdm2 (Homo sapiens, UniProt P04637+Q00987); experiment: Inhibition of MDM2/p53 interaction in human U-87 MG cells preincubated for 10 mins under shaking condition and measured after 1.5 hrs by immuno-enzymatic assay; format: cell-based
[2] = molecular target: Tumour suppressor protein p53/Mdm4 (Homo sapiens, UniProt O15151+P04637); experiment: Inhibition of MDM4/p53 interaction in human SH-SY5Y cells preincubated for 10 mins under shaking condition and measured after 1.5 hrs by immuno-enzymatic assay; format: cell-based
SJSA-1 [3] = experiment: Antiproliferative activity against human SJSA-1 cells harboring wild type p53 overexpressing MDM2/4 assessed as inhibition of cell growth incubated for 96 hrs by MTS assay; format: functional, cell-based; conditions: SJSA-1, 96 h; summary of the method: as §1
MCF7 = experiment: Antiproliferative activity against human MCF7 cells harboring wild type p53 overexpressing MDM2/4 assessed as inhibition of cell growth incubated for 72 hrs by MTS assay; format: functional, cell-based; conditions: MCF7, 72 h; summary of the method: as §1
SJSA-1 [4] = experiment: Induction of apoptosis in human SJSA-1 cells assessed as early apoptotic cells at 22.5 uM incubated for 96 hrs by Annexin V-FITC/7-AAD staining based flow cytometric analysis (reference value: 0.3%); format: functional
SJSA-1 [5] = experiment: Induction of cell cycle arrest in human SJSA-1 cells assessed as accumulation of cells at G2/M phase at 15 uM incubated for 96 hrs by RNaseA/PI staining based flow cytometry analysis (reference value: 17.24 %); format: functional
SJSA-1 [6] = experiment: Induction of apoptosis in human SJSA-1 cells assessed as viable cells at 22.5 uM incubated for 96 hrs by Annexin V-FITC/7-AAD staining based flow cytometric analysis (reference value: 99.2%); format: functional; conditions: read-out: Activity
SJSA-1 [7] = experiment: Induction of apoptosis in human SJSA-1 cells assessed as late apoptotic cells at 22.5 uM incubated for 96 hrs by Annexin V-FITC/7-AAD staining based flow cytometric analysis (reference value: 0.6%); format: functional
SJSA-1 [8] = experiment: Induction of apoptosis in human SJSA-1 cells assessed as viable cells at 15 uM incubated for 96 hrs by Annexin V-FITC/7-AAD staining based flow cytometric analysis (reference value: 99.2%); format: functional; conditions: read-out: Activity
SJSA-1 [9] = experiment: Induction of cell cycle arrest in human SJSA-1 cells assessed as accumulation of cells at S phase at 22.5 uM incubated for 96 hrs by RNaseA/PI staining based flow cytometry analysis (reference value: 25.88 %); format: functional
LNCaP = experiment: Antiproliferative activity against human LNCaP cells harboring wild type p53 overexpressing MDM2/4 assessed as inhibition of cell growth incubated for 96 hrs by MTS assay; format: functional, cell-based; summary of the method: as §1
SJSA-1 [10] = experiment: Induction of cell cycle arrest in human SJSA-1 cells assessed as accumulation of cells at G0/G1 phase at 15 uM incubated for 96 hrs by RNaseA/PI staining based flow cytometry analysis (reference value: 57.09 %); format: functional
SJSA-1 [11] = experiment: Induction of cell cycle arrest in human SJSA-1 cells assessed as accumulation of cells at G2/M phase at 22.5 uM incubated for 96 hrs by RNaseA/PI staining based flow cytometry analysis (reference value: 17.24 %); format: functional
HEK-293T = experiment: Cytotoxicity against HEK293T cells assessed as reduction in cell viability at 15 uM incubated for 96 hrs by MTS assay relative to control; format: toxicity, cell-based; conditions: human
Summary of the method: (§2)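 Single-concentration MTS viability with DMSO vehicle control (final ≤0.1%) run in parallel. HEK293T: 3×10^3 cells/well, 15 µM for 96 h. HCT116 p53(-/-): 20 µM for 48 h. Compound added ~24 h after plating; MTS 0.5 mg/mL in fresh medium for 15–30 min, A490. Mean ± SD of three independent experiments, one-way ANOVA with Bonferroni test.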

SJSA-1 [12] = experiment: Induction of cell cycle arrest in human SJSA-1 cells assessed as accumulation of cells at S phase at 15 uM incubated for 96 hrs by RNaseA/PI staining based flow cytometry analysis (reference value: 25.88 %); format: functional
SJSA-1 [13] = experiment: Induction of cell cycle arrest in human SJSA-1 cells assessed as accumulation of cells at G0/G1 phase at 22.5 uM incubated for 96 hrs by RNaseA/PI staining based flow cytometry analysis (reference value: 57.09 %); format: functional
[14] = Antiproliferative activity against human HCT116-p53-null cells assessed as reduction in cell viability at 20 uM incubated for 48 hrs by MTS assay; format: functional; summary of the method: as §2
SJSA-1 [15] = experiment: Induction of cell death in human SJSA-1 cells assessed as reduction in cell growth at 1.5 times IC50 incubated for 96 hrs by bright field microscopic analysis; format: functional, cell-based
Summary of the method: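 Brightfield microscopy of SJSA-1 cell morphology after 96 h with DMSO vehicle or compound.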

Sequence of Tumour suppressor protein p53/Mdm4 (P04637 whole entry): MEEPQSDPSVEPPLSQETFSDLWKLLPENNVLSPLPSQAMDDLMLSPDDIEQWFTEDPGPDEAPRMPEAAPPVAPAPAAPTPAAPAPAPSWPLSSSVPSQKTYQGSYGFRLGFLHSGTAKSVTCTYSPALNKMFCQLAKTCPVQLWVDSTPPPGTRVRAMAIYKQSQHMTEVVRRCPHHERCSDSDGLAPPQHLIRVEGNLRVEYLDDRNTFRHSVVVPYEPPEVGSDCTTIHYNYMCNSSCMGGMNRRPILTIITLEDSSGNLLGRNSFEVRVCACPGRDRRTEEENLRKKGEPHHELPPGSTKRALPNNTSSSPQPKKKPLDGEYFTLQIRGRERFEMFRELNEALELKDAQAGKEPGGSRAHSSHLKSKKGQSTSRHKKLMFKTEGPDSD
Sequence of Tumour suppressor protein p53/Mdm4 (O15151 whole entry): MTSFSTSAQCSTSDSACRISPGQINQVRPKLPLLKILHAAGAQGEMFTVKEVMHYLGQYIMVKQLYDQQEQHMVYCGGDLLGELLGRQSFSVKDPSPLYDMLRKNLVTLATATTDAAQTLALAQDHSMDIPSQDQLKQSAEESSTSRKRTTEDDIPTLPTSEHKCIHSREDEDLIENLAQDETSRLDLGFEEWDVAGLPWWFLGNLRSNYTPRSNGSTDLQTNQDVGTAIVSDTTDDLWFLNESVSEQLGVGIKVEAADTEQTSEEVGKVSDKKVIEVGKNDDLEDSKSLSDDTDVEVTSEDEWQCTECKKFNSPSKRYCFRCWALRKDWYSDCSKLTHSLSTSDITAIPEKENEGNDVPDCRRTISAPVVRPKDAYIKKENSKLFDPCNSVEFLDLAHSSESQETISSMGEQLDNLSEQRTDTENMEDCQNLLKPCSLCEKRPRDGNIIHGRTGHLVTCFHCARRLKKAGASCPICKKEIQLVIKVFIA
Sequence of Tumour suppressor p53/oncoprotein Mdm2 (P04637 whole entry): as the sequence (P04637 whole entry) above
Sequence of Tumour suppressor p53/oncoprotein Mdm2 (Q00987 whole entry): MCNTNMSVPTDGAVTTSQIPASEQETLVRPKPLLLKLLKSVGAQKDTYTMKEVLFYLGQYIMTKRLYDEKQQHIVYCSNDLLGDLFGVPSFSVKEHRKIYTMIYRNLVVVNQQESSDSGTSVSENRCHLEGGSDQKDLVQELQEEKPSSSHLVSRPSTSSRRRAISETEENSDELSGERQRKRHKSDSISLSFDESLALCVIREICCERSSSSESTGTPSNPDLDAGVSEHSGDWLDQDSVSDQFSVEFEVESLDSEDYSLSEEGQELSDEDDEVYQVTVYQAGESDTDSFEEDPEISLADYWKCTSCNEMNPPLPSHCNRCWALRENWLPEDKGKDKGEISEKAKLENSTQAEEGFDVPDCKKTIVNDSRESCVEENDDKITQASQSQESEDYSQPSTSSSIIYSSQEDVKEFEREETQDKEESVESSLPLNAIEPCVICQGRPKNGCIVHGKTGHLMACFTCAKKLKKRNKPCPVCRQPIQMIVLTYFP

SMILES: CCOC(=O)C1=NN(C(C)(C)C)C2(C(=O)Nc3cc(Cl)c(F)cc32)C1c1cccc(F)c1 (stereo not given)
pIC50 (HCT-116): 4.38

SMILES: CC(C)(C)N1N=C(C(=O)O)C(c2cccc(Cl)c2F)C12C(=O)Nc1cc(Cl)ccc12 (stereo not given)
pIC50 (HCT-116): < 4.00

SMILES: O=C1Nc2ccc(Br)cc2C12C(c1ccccc1)C(c1ccccc1)=NN2c1ccccc1 (stereo not given)
pIC50 [1]: 6.84
pIC50 [2]: 6.53

SMILES: CCOC(=O)C1=NN(C(C)(C)C)C2(C(=O)Nc3cc(Cl)ccc32)C1c1cccc(F)c1 (stereo not given)
pIC50 (HCT-116): 4.35

SMILES: O=C(NCCc1ccc(O)cc1)C1=NN(c2ccc(Cl)cc2)C2(C(=O)Nc3cc(Cl)ccc32)C1c1cccc(O)c1 (stereo not given)
pIC50 (HCT-116): 4.57

SMILES: CCOC(=O)C1=NN(C2CCCCC2)C2(C(=O)Nc3cc(Cl)ccc32)C1c1ccc(Cl)cc1 (stereo not given)
pIC50 (HCT-116): 4.41

Second part, led by results:

pIC50 (HCT-116): 4.47
SMILES: CCOC(=O)C1=NN(c2ccc(Cl)cc2)C2(C(=O)Nc3cc(Cl)ccc32)C1c1cccc(O)c1 (stereo not given)

pIC50 (HCT-116): < 4.30
SMILES: O=C(NCCO)C1=NN(c2ccc(Cl)cc2)C2(C(=O)Nc3cc(Cl)ccc32)C1c1cccc(O)c1 (stereo not given)

pIC50 (HCT-116): 4.49
SMILES: CCOC(=O)C1=NN(C(C)(C)C)C2(C(=O)Nc3cc(Cl)ccc32)C1c1cccc(Cl)c1F (stereo not given)

pIC50 (HCT-116): 4.45
SMILES: CCOC(=O)C1=NN(C(C)(C)C)C2(C(=O)Nc3cc(Cl)c(F)cc32)C1c1cccc(Cl)c1F (stereo not given)

pIC50 (HCT-116): 4.47
SMILES: CC(C)(C)N1N=C(C(=O)Nc2ccc(O)cc2)C(c2cccc(Cl)c2F)C12C(=O)Nc1cc(Cl)ccc12 (stereo not given)

pIC50 (SJSA-1 [3]): 4.81
pIC50 (MCF7): 4.81
pIC50 (LNCaP): 4.97
pIC50 (HCT-116): 4.74
SMILES: CCOC(=O)C1=NN(c2ccc(Cl)cc2)C2(C(=O)Nc3cc(Cl)ccc32)C1c1cccc(Cl)c1F (stereo not given)
Activity (SJSA-1 [4]): 2.9%
Activity (SJSA-1 [5]): 11.01%
viability at 22.5 µM (SJSA-1 [6]): 92.7%
Activity (SJSA-1 [7]): 4.3%
viability at 15 µM (SJSA-1 [8]): 98.6%
Activity (SJSA-1 [9]): 11.13%
Activity (SJSA-1 [10]): 67.51%
Activity (SJSA-1 [11]): 6.67%
Activity (HEK-293T): 24%
Activity (SJSA-1 [12]): 21.48%
Activity (SJSA-1 [13]): 82.19%
Activity [14]: 13%
Activity (SJSA-1 [15]): Active

pIC50 (HCT-116): 4.52
SMILES: CCOC(=O)C1=NN(c2ccccc2)C2(C(=O)Nc3cc(Cl)ccc32)C1c1cccc(F)c1 (stereo not given)
